Measured values as given in ChEMBL document CHEMBL2346629, “Discovery and characterization of novel allosteric FAK inhibitors” (Eur J Med Chem, 2013).

Legend:
[1] = biological target: T1, Cyclin-dependent kinase 5/CDK5 activator 1 (Homo sapiens) (UniProt Q00535+Q15078); test: Inhibition of CDK5/p35 (unknown origin) using [gamma-33P]ATP assessed as residual activity at 3 uM; type: protein-complex assay
Summary of the method: (§1)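 Radiometric profiling across 288 kinases (261 wild-type, 27 mutant), run as an outsourced service. Inhibition read out as [gamma-33P]ATP incorporation into substrate.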

[2] = biological target: Homeodomain-interacting protein kinase 3 (Homo sapiens) (UniProt Q9H422); test: Inhibition of HIPK3 (unknown origin) using [gamma-33P]ATP assessed as residual activity at 3 uM
Summary of the method: (§2)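 Radiometric kinase profiling service covering 288 kinases (261 wild-type, 27 mutant). Inhibition was read as incorporation from [γ-³³P]ATP.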

[3] = biological target: Ribosomal protein S6 kinase beta-1 (Homo sapiens) (UniProt P23443); test: Inhibition of P70S6K (unknown origin) using [gamma-33P]ATP assessed as residual activity at 3 uM
[4] = biological target: Protein kinase C eta type (Homo sapiens) (UniProt P24723); test: Inhibition of PKCeta (unknown origin) using [gamma-33P]ATP assessed as residual activity at 3 uM
[5] = tested on: Tyrosine-protein kinase BTK (Homo sapiens), Q06187 [E41K]; test: Inhibition of BTK E41K mutant (unknown origin) using [gamma-33P]ATP assessed as residual activity at 3 uM; summary of the method: as §1
[6] = biological target: SRSF protein kinase 1 (Homo sapiens) (UniProt Q96SB4); test: Inhibition of SRPK1 (unknown origin) using [gamma-33P]ATP assessed as residual activity at 3 uM
[7] = biological target: High affinity nerve growth factor receptor (Homo sapiens) (UniProt P04629); test: Inhibition of TRKA (unknown origin) using [gamma-33P]ATP assessed as residual activity at 3 uM
[8] = biological target: Mitogen-activated protein kinase 8 (Homo sapiens) (UniProt P45983); test: Inhibition of JNK1a1 (unknown origin) using [gamma-33P]ATP assessed as residual activity at 3 uM; summary of the method: as §2
[9] = biological target: Serine/threonine-protein kinase MRCK beta (Homo sapiens) (UniProt Q9Y5S2); test: Inhibition of MRCKB (unknown origin) using [gamma-33P]ATP assessed as residual activity at 3 uM
[10] = biological target: Wee1-like protein kinase (Homo sapiens) (UniProt P30291); test: Inhibition of WEE1 (unknown origin) using [gamma-33P]ATP assessed as residual activity at 3 uM
[11] = biological target: Cyclin-dependent kinase 7/ cyclin H (Homo sapiens) (UniProt P51946+P50613); test: Inhibition of CDK7/cyclin H/MNAT1 (unknown origin) using [gamma-33P]ATP assessed as residual activity at 3 uM; type: protein-complex assay; summary of the method: as §1
[12] = biological target: Rhodopsin kinase GRK7 (Homo sapiens) (UniProt Q8WTQ7); test: Inhibition of GRK7 (unknown origin) using [gamma-33P]ATP assessed as residual activity at 3 uM; summary of the method: as §2
[13] = biological target: LIM domain kinase 1 (Homo sapiens) (UniProt P53667); test: Inhibition of LIMK1 (unknown origin) using [gamma-33P]ATP assessed as residual activity at 3 uM; summary of the method: as §2
[14] = biological target: Calcium/calmodulin-dependent protein kinase kinase 2 (Homo sapiens) (UniProt Q96RR4); test: Inhibition of CAMKK2 (unknown origin) using [gamma-33P]ATP assessed as residual activity at 3 uM; summary of the method: as §1
[15] = biological target: Serine/threonine-protein kinase D1 (Homo sapiens) (UniProt Q15139); test: Inhibition of PKCmu (unknown origin) using [gamma-33P]ATP assessed as residual activity at 3 uM
[16] = biological target: Calcium/calmodulin-dependent protein kinase type II subunit delta (Homo sapiens) (UniProt Q13557); test: Inhibition of CAMK2d (unknown origin) using [gamma-33P]ATP assessed as residual activity at 3 uM; summary of the method: as §1
[17] = biological target: Ribosomal protein S6 kinase alpha-6 (Homo sapiens) (UniProt Q9UK32); test: Inhibition of RSK4 (unknown origin) using [gamma-33P]ATP assessed as residual activity at 3 uM
[18] = biological target: Calcium/calmodulin-dependent protein kinase type IV (Homo sapiens) (UniProt Q16566); test: Inhibition of CAMK4 (unknown origin) using [gamma-33P]ATP assessed as residual activity at 3 uM; summary of the method: as §1
[19] = biological target: Death-associated protein kinase 3 (Homo sapiens) (UniProt O43293); test: Inhibition of ZIPK (unknown origin) using [gamma-33P]ATP assessed as residual activity at 3 uM
[20] = biological target: Homeodomain-interacting protein kinase 1 (Homo sapiens) (UniProt Q86Z02); test: Inhibition of HIPK1 (unknown origin) using [gamma-33P]ATP assessed as residual activity at 3 uM; summary of the method: as §2
[21] = biological target: Glycogen synthase kinase-3 beta (Homo sapiens) (UniProt P49841); test: Inhibition of GSK3B (unknown origin) using [gamma-33P]ATP assessed as residual activity at 3 uM; summary of the method: as §2
[22] = biological target: Homeodomain-interacting protein kinase 2 (Homo sapiens) (UniProt Q9H2X6); test: Inhibition of HIPK2 (unknown origin) using [gamma-33P]ATP assessed as residual activity at 3 uM; summary of the method: as §2
[23] = biological target: T1, Cyclin-dependent kinase 5/CDK5 activator 1 (Homo sapiens); test: Inhibition of CDK5/p25 (unknown origin) using [gamma-33P]ATP assessed as residual activity at 3 uM; type: protein-complex assay; summary of the method: as §1
[24] = biological target: Activin receptor type-1B (Homo sapiens) (UniProt P36896); test: Inhibition of ALK4 (unknown origin) using [gamma-33P]ATP assessed as residual activity at 3 uM; summary of the method: as §1
[25] = biological target: Dual specificity tyrosine-phosphorylation-regulated kinase 4 (Homo sapiens) (UniProt Q9NR20); test: Inhibition of DYRK4 (unknown origin) using [gamma-33P]ATP assessed as residual activity at 3 uM
Summary of the method: (§3)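 Reaction Biology HotSpot radiometric profiling panel of 288 kinases (261 wild-type, 27 mutant). Kinase activity was read out by incorporation of [γ-33P]ATP.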

[26] = biological target: PAS domain-containing serine/threonine-protein kinase (Homo sapiens) (UniProt Q96RG2); test: Inhibition of PASK (unknown origin) using [gamma-33P]ATP assessed as residual activity at 3 uM
[27] = biological target: Inhibitor of nuclear factor kappa-B kinase subunit beta (Homo sapiens) (UniProt O14920); test: Inhibition of IKKb (unknown origin) using [gamma-33P]ATP assessed as residual activity at 3 uM; summary of the method: as §2
[28] = biological target: Dual specificity protein kinase CLK3 (Homo sapiens) (UniProt P49761); test: Inhibition of CLK3 (unknown origin) using [gamma-33P]ATP assessed as residual activity at 3 uM; summary of the method: as §3
[29] = biological target: Serine/threonine-protein kinase TAO2 (Homo sapiens) (UniProt Q9UL54); test: Inhibition of TAOK2 (unknown origin) using [gamma-33P]ATP assessed as residual activity at 3 uM
[30] = tested on: Platelet-derived growth factor receptor alpha (Homo sapiens), P16234 [V561D]; test: Inhibition of PDGFRa V561D mutant (unknown origin) using [gamma-33P]ATP assessed as residual activity at 3 uM
[31] = tested on: MAP kinase-interacting serine/threonine-protein kinase 1 (Homo sapiens), Q9BUB5 [T385D]; test: Inhibition of MNK1 T385D mutant (unknown origin) using [gamma-33P]ATP assessed as residual activity at 3 uM
Summary of the method: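 Contract radiometric panel screen of 288 kinases (261 wild-type, 27 mutant). Inhibition was read by [gamma-33P]ATP radioactivity incorporation.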

T1 sequence (Q00535 whole entry): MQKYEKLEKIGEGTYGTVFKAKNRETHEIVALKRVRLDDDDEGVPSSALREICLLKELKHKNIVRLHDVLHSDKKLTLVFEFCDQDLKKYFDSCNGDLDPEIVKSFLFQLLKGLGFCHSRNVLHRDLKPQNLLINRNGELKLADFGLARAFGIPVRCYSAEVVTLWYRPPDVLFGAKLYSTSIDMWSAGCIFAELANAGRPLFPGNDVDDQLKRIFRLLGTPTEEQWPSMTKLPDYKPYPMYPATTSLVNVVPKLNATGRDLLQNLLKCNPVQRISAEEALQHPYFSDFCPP
T1 sequence (Q15078 99-307 partner limits assumed): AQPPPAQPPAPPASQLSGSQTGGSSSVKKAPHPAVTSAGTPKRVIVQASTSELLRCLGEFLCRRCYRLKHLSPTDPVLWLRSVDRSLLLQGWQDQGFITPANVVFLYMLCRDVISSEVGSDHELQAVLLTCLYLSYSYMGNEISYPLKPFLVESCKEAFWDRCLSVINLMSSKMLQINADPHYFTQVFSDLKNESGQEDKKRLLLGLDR
Chain of Calcium/calmodulin-dependent protein kinase type II subunit delta (Homo sapiens) (Q13557 whole entry): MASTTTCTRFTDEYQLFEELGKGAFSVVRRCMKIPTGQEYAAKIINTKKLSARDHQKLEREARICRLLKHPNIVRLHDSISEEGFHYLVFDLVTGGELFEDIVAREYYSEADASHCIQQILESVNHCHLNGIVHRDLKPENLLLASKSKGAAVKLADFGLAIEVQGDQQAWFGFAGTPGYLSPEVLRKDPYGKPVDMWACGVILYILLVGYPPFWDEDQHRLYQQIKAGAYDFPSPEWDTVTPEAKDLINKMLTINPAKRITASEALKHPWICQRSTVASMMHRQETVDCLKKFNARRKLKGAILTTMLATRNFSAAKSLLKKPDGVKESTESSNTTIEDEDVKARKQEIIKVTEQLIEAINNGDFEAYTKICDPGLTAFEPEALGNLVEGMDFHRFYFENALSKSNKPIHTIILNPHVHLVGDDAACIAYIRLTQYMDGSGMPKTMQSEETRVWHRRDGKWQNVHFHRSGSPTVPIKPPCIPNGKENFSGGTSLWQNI
Chain of Ribosomal protein S6 kinase alpha-6 (Homo sapiens) (Q9UK32 whole entry): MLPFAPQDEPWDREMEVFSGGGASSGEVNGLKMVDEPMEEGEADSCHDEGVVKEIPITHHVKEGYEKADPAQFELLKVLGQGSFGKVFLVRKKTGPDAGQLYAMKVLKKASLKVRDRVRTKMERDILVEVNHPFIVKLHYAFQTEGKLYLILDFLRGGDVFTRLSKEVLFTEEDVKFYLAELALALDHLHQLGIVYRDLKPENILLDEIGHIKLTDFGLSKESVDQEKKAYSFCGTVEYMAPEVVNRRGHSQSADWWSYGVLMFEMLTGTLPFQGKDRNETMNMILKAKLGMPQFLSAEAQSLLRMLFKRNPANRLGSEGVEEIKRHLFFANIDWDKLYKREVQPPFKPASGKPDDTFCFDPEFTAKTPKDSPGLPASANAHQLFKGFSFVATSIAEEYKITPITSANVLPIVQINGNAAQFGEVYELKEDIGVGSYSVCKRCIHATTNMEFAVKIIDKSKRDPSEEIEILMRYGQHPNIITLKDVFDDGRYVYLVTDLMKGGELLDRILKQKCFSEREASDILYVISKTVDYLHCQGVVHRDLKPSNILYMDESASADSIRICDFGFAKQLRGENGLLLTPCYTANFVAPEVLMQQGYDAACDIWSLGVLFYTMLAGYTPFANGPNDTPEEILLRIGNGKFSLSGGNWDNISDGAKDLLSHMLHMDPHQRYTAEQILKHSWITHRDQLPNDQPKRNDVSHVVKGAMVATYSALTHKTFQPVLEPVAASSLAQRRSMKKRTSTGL
Chain of Dual specificity tyrosine-phosphorylation-regulated kinase 4 (Homo sapiens) (Q9NR20 whole entry): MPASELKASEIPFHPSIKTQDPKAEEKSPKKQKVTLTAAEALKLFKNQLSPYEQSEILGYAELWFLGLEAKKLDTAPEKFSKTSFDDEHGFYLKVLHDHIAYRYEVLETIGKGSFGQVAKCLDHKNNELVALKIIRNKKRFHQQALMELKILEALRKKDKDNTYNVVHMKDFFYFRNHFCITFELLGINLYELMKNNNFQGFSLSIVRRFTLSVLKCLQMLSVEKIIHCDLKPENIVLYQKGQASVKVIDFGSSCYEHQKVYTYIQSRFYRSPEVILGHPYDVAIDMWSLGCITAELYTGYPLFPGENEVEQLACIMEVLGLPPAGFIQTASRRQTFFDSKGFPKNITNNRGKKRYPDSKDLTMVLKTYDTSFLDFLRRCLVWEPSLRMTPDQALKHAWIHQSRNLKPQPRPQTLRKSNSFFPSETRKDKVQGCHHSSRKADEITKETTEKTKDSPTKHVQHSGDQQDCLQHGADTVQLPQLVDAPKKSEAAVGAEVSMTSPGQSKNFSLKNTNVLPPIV
Chain of Mitogen-activated protein kinase 8 (Homo sapiens) (P45983 whole entry): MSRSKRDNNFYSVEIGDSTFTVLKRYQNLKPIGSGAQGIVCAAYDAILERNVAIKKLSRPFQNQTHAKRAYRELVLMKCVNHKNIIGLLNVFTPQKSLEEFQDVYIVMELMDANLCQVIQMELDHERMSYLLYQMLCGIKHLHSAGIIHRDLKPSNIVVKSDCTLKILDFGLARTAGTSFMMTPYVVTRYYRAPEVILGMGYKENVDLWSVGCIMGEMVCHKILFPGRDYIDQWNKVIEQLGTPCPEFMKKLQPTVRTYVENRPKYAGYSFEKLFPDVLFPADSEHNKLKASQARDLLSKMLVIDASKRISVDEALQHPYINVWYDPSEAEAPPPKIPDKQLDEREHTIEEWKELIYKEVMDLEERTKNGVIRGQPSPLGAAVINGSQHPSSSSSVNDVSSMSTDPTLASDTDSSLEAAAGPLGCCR
Chain of MAP kinase-interacting serine/threonine-protein kinase 1 (Homo sapiens), Q9BUB5 [T385D] (Q9BUB5 whole entry T385D): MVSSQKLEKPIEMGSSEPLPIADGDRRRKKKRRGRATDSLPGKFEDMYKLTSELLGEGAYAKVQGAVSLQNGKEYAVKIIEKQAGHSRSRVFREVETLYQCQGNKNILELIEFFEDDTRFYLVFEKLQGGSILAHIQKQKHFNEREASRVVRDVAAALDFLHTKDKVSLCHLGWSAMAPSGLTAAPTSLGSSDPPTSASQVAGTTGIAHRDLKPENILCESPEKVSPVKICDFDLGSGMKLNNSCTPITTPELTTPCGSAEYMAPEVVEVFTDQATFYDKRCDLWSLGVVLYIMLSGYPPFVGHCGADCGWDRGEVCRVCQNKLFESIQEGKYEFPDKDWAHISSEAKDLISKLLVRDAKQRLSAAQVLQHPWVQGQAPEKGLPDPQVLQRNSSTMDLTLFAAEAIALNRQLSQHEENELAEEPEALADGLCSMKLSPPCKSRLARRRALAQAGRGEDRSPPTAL
Chain of Death-associated protein kinase 3 (Homo sapiens) (O43293 whole entry, looked up): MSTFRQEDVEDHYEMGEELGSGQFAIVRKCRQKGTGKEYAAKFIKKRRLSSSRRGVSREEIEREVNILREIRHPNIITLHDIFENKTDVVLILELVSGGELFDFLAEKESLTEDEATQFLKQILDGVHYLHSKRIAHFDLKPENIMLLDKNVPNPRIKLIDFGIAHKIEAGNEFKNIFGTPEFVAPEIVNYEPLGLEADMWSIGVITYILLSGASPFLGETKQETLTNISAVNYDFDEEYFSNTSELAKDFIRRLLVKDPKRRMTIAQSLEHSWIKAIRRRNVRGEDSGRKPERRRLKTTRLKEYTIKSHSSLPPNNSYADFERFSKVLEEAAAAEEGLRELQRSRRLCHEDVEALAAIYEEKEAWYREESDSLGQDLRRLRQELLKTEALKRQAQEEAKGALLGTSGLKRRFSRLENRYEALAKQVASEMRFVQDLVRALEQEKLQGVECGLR
Chain of SRSF protein kinase 1 (Homo sapiens) (Q96SB4 whole entry): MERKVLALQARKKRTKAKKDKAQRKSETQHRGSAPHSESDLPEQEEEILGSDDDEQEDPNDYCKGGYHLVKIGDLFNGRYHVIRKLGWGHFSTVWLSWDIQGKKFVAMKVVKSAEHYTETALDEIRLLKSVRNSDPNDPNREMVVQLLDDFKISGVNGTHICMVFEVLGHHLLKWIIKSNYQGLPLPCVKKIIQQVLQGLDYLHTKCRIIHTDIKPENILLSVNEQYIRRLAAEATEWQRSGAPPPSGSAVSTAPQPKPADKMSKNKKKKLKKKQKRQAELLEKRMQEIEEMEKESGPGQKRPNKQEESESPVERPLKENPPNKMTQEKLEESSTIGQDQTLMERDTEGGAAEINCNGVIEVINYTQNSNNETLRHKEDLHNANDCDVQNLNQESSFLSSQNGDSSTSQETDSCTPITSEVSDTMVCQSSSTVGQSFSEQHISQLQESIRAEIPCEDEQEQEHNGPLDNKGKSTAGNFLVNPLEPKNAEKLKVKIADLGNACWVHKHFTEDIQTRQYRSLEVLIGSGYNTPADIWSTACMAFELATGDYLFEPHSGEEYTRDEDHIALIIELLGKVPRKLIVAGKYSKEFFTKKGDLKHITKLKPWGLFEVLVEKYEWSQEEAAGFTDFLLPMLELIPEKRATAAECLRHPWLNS
Chain of Glycogen synthase kinase-3 beta (Homo sapiens) (P49841 whole entry, looked up): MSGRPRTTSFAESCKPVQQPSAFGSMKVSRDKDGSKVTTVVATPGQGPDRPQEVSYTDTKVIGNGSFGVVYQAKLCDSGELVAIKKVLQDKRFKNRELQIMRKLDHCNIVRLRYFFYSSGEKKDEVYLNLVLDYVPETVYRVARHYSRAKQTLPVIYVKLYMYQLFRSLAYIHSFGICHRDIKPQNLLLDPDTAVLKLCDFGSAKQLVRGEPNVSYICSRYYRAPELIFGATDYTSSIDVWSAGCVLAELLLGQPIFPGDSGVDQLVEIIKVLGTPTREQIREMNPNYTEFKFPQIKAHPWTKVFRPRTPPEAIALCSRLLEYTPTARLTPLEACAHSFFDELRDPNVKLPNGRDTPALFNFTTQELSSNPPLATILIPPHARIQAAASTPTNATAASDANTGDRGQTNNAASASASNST

CCc1ccc(-c2ccc3c(c2)-c2[nH]ncc2S(=O)(=O)N3C)cc1
Activity [1]: 90% | Activity [2]: 104% | Activity [3]: 95% | Activity [4]: 93% | Activity [5]: 100% | Activity [6]: 90% | Activity [7]: 88% | Activity [8]: 101% | Activity [9]: 101% | Activity [10]: 91% | Activity [11]: 97% | Activity [12]: 85% | Activity [13]: 86% | Activity [14]: 65% | Activity [15]: 93% | Activity [16]: 95% | Activity [17]: 101% | Activity [18]: 95% | Activity [19]: 97% | Activity [20]: 104% | Activity [21]: 103% | Activity [22]: 101% | Activity [23]: 90% | Activity [24]: 94% | Activity [25]: 103% | Activity [26]: 95% | Activity [27]: 102% | Activity [28]: 95% | Activity [29]: 100% | Activity [30]: 81% | Activity [31]: 86%
